Consider 6 compounds from ChEMBL document CHEMBL3621166, “Synthesis, Structure-Activity Relationship, and Mechanistic Investigation of Lithocholic Acid Amphiphiles for Colon Cancer Therapy” (Medchemcomm, 2015).

Activity calls are given as the source filed them. No cut-off for these calls is given here.

Data set [1] is described as follows: Cytotoxicity against human DLD1 cells assessed as cell viability after 48 hrs by MTT assay. It is filed as functional, cell-based. The note with it: DLD-1, 48 h.
The nature of data set [2]: Cytotoxicity against human HCT8 cells assessed as cell viability after 48 hrs by MTT assay. In kind it is functional, cell-based. The note with it: HCT-8, 48 h.
A short description of data set [3]: Retention time of the compound by HPLC method. In kind it is physicochemical.
In data set [4] the test system is HCT-116. The experiment in a line: Cytotoxicity against human HCT116 cells assessed as cell viability after 48 hrs by MTT assay. In kind it is functional, cell-based. To be noted: HCT-116, 48 h. (Tetrazolium assays rely on reduction of a dye to a coloured formazan, in cell work by metabolically active cells.)
Data set [5] deals with HCT-116. The data set can be described thus: Induction of apoptosis in human HCT116 cells assessed as late apoptotic cells at 25 uM after 48 hrs using annexin-V FITC and propidium iodide staining by flow cytometry (reference value: 1.59%). In kind it is functional.
The subject of data set [6] is HCT-116. The data set can be described thus: Inhibition of colony formation in human HCT116 cells at 15 to 50 uM after 2 weeks using crystal violet staining. It is filed as functional, cell-based. In outline:
(§1)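 Cells plated at 200 per well and treated after 24 h adherence at 15, 25 or 50 μM. Colonies stained with crystal violet after 2 weeks and counted. Plating efficiency taken from untreated wells, survival fraction from treated colony counts. Two experiments in duplicate, mean ± SD.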

The nature of data set [7]: Cell cycle arrest in human HCT8 cells at 15 to 50 uM after 48 hrs using propidium iodide staining by FACS analysis. The note with it: HCT-8. It is filed as functional, cell-based. The method, boiled down:
(§2)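 Cells seeded at ~2 × 10^5 per well, treated after 24 h at 15, 25 and 50 μM for 48 h. Harvested by trypsin, washed in cold PBS and fixed in 70% ice-cold ethanol. RNase-treated 1 h at 37 °C, stained with propidium iodide (50 μg mL−1) 20 min at room temperature, and analysed by FACS. Triplicate, mean ± SD.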
(In general: Flow cytometry measures light scatter and fluorescence of single cells or particles in a stream.)

Another data set has as its system DLD-1. The experiment in a line: Inhibition of colony formation in human DLD1 cells at 15 to 50 uM after 2 weeks using crystal violet staining. In kind it is functional, cell-based. The method, boiled down:
as §1

The test system of data set [8] is HCT-116. The data set can be described thus: Induction of apoptosis in human HCT116 cells assessed as early apoptotic cells at 50 uM after 48 hrs using annexin-V FITC and propidium iodide staining by flow cytometry (reference value: 4.80%). It is filed as functional.
The next data set concerns HCT-8. The data set can be described thus: Inhibition of colony formation in human HCT8 cells at 15 to 50 uM after 2 weeks using crystal violet staining. It is filed as functional, cell-based. The method, boiled down:
as §1

For data set [9], the system named is HCT-116. The data set can be described thus: Induction of apoptosis in human HCT116 cells assessed as late apoptotic cells at 50 uM after 48 hrs using annexin-V FITC and propidium iodide staining by flow cytometry (reference value: 1.59%). In kind it is functional.
Data set [10] has as its system HCT-116. The experiment in a line: Induction of apoptosis in human HCT116 cells assessed as late apoptotic cells at 15 uM after 48 hrs using annexin-V FITC and propidium iodide staining by flow cytometry (reference value: 1.59%). It is filed as functional.
The subject of data set [11] is HCT-116. The experiment in a line: Induction of apoptosis in human HCT116 cells assessed as early apoptotic cells at 15 uM after 48 hrs using annexin-V FITC and propidium iodide staining by flow cytometry (reference value: 4.80%). In kind it is functional.
Data set [12] relates to HCT-116. The data set can be described thus: Cell cycle arrest in human HCT116 cells at 15 to 50 uM after 48 hrs using propidium iodide staining by FACS analysis. In kind it is functional, cell-based. The method, boiled down:
as §2

Data set [13] in a line: Cell cycle arrest in human DLD1 cells at 15 to 50 uM after 48 hrs using propidium iodide staining by FACS analysis. To be noted: DLD-1. In kind it is functional, cell-based. In outline: as §2
In data set [14] the test system is HCT-116. The experiment in a line: Induction of apoptosis in human HCT116 cells assessed as early apoptotic cells at 25 uM after 48 hrs using annexin-V FITC and propidium iodide staining by flow cytometry (reference value: 4.80%). It is filed as functional.

With `COC(=O)CC[C@@H](C)[C@H]1CC[C@H]2[C@@H]3CC[C@@H]4C[C@H](OC(=O)CN5CCSCC5)CC[C@]4(C)[C@H]3CC[C@]12C.Cl`, the IC50 amounted to 163 µM in data set [1], 130 µM in data set [2] and 87.3 µM in the data set with HCT-116 [4]. In [3], this compound registered a Retention_time of 28.63 min.

Consider `COC(=O)CC[C@@H](C)[C@H]1CC[C@H]2[C@@H]3CC[C@@H]4C[C@H](OC(=O)C[N+]56CCN(CC5)CC6)CC[C@]4(C)[C@H]3CC[C@]12C.[Cl-]`, for which the results for the IC50 (in [1]; in data set [2]; in the data set on HCT-116 [4]) were 46.4 µM, 76.4 µM and 60.7 µM, respectively. The compound also returned a Retention_time in data set [3] of 7.98 min.

On to `COC(=O)CC[C@@H](C)[C@H]1CC[C@H]2[C@@H]3CC[C@@H]4C[C@H](OC(=O)CN5CCOCC5)CC[C@]4(C)[C@H]3CC[C@]12C.Cl`, for which the concentration for half-maximal inhibition (IC50) in data set [1] was 176 µM; in data set [2], 121 µM; in the data set on HCT-116 [4] it was 89 µM. The same compound displayed a Retention_time in data set [3] of 24.17 min.

As for `COC(=O)CC[C@@H](C)[C@H]1CC[C@H]2[C@@H]3CC[C@@H]4C[C@H](OC(=O)C[n+]5ccccc5)CC[C@]4(C)[C@H]3CC[C@]12C.[Cl-]`, the concentration for half-maximal inhibition (IC50) in data set [1] was found to be 35.4 µM; in data set [2], 35.4 µM; with HCT-116 [4] it was 26.5 µM. In data set [3], the Retention_time was 7.84 min.

Consider `C[C@H](CCC(=O)O)[C@H]1CC[C@H]2[C@@H]3CC[C@@H]4C[C@H](O)CC[C@]4(C)[C@H]3CC[C@]12C` [LITHOCHOLIC ACID], for which the Activity was determined as 11.54% in the data set on HCT-116 [5]; 21.89% in the data set with HCT-116 [8]; 13.15% in the data set with HCT-116 [9]; 8.88% in the data set on HCT-116 [10]; 10.21% in the data set on HCT-116 [11]; 18.79% with HCT-116 [14]. The inhibition result in the data set on HCT-116 [6], in the data set on DLD-1 and in the data set with HCT-8 was “inactive” in each case. The outcome (in data set [7]; in the data set with HCT-116 [12]; in data set [13]) was inactive. For the same compound, the IC50 in data set [1] came to 173 µM; in data set [2], 97.4 µM; in the data set with HCT-116 [4], 81.1 µM.

In the case of `COC(=O)CC[C@@H](C)[C@H]1CC[C@H]2[C@@H]3CC[C@@H]4C[C@H](OC(=O)CN5CCNCC5)CC[C@]4(C)[C@H]3CC[C@]12C`, the IC50 in [1] was determined as 118 µM; in data set [2], 115 µM; in the data set on HCT-116 [4], 102 µM.

Broadly, the IC50 is the concentration needed to halve the response being measured.
